According to ChEMBL document CHEMBL2150901, “Synthesis and biological activity of tricyclic cycloalkylimidazo-, pyrimido- and diazepinopurinediones” (Eur J Med Chem, 2011):
Calls of active or inactive are those of the source. The rule behind the calls is not given here.

Legend:
Mus musculus [1] = experiment: Anticonvulsant activity in F1 albino mouse assessed as protection against maximal electroshock-induced seizures at 300 mg/kg, ip after 0.25 hrs; type: functional, organism-based; design: dose 300 mg/kg
Summary of the method: (§1)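 Male albino F-1 mice (18–25 g), groups of 1–5 (rotorod 2–8). Compound given ip as a suspension in 0.5% methylcellulose at 30, 100 and 300 mg/kg. Seizures by maximal electroshock or subcutaneous pentylenetetrazole; neurotoxicity by rotorod. Read at 0.5 and 4 h, with some at 0.25, 1 and 2 h. Value is the minimum active dose, with protected (or toxic)/tested animals.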

Mus musculus [2] = experiment: Anticonvulsant activity in F1 albino mouse assessed as protection against maximal electroshock-induced seizures at 100 mg/kg, ip after 0.5 hrs; type: functional, organism-based; design: dose 100 mg/kg; summary of the method: as §1
Mus musculus [3] = experiment: Anticonvulsant activity in F1 albino mouse assessed as protection against maximal electroshock-induced seizures at 300 mg/kg, ip after 1 hr; type: functional, organism-based; design: dose 300 mg/kg; summary of the method: as §1
Mus musculus [4] = experiment: Anticonvulsant activity in F1 albino mouse assessed as protection against maximal electroshock-induced seizures at 300 mg/kg, ip after 4 hrs; type: functional, organism-based; design: dose 300 mg/kg; summary of the method: as §1
Mus musculus [5] = experiment: Anticonvulsant activity in F1 albino mouse assessed as protection against subcutaneous pentylenetetrazole-induced seizures at 300 mg/kg, ip after 0.25 hrs; type: functional, organism-based; design: dose 300 mg/kg; summary of the method: as §1
Mus musculus [6] = experiment: Anticonvulsant activity in F1 albino mouse assessed as protection against subcutaneous pentylenetetrazole-induced seizures at 100 mg/kg, ip after 0.5 hrs; type: functional, organism-based; design: dose 100 mg/kg; summary of the method: as §1
Mus musculus [7] = experiment: Anticonvulsant activity in F1 albino mouse assessed as protection against subcutaneous pentylenetetrazole-induced seizures at 300 mg/kg, ip after 1 hr; type: functional, organism-based; design: dose 300 mg/kg; summary of the method: as §1
Mus musculus [8] = experiment: Anticonvulsant activity in F1 albino mouse assessed as protection against subcutaneous pentylenetetrazole-induced seizures at 300 mg/kg, ip after 4 hrs; type: functional, organism-based; design: dose 300 mg/kg; summary of the method: as §1
Mus musculus [9] = experiment: Neurotoxicity in F1 albino mouse assessed as minimal motor impairment at 300 mg/kg, ip after 0.25 hrs by rotorod test; type: toxicity, organism-based; design: dose 300 mg/kg, route intraperitoneal; settings: in vivo; summary of the method: as §1
Mus musculus [10] = experiment: Neurotoxicity in F1 albino mouse assessed as minimal motor impairment at 300 mg/kg, ip after 0.5 hrs by rotorod test; type: toxicity, organism-based; design: dose 300 mg/kg, route intraperitoneal; settings: in vivo; summary of the method: as §1
Mus musculus [11] = experiment: Neurotoxicity in F1 albino mouse assessed as minimal motor impairment at 300 mg/kg, ip after 1 hr by rotorod test; type: toxicity, organism-based; design: dose 300 mg/kg, route intraperitoneal; settings: in vivo; summary of the method: as §1
Mus musculus [12] = experiment: Neurotoxicity in F1 albino mouse assessed as minimal motor impairment at 300 mg/kg, ip after 4 hrs by rotorod test; type: toxicity, organism-based; design: dose 300 mg/kg, route intraperitoneal; settings: in vivo; summary of the method: as §1
Rattus norvegicus [13] = experiment: Anticonvulsant activity in Sprague-Dawley albino rat assessed as protection against maximal electroshock-induced seizures at 30 mg/kg, po after 0.5 hrs; type: functional, organism-based; design: dose 30 mg/kg
Summary of the method: (§2)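 Male Sprague-Dawley albino rats (100–150 g), groups of 4. Oral suspension in 0.5% methylcellulose/water. Protection assessed by maximal electroshock or subcutaneous pentylenetetrazole; motor impairment by rotorod. Time points 0.25–4 h. Value is protected (or toxic)/tested animals.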

Rattus norvegicus [14] = experiment: Anticonvulsant activity in Sprague-Dawley albino rat assessed as protection against maximal electroshock-induced seizures at 30 mg/kg, po after 1 hr; type: functional, organism-based; design: dose 30 mg/kg; summary of the method: as §2
Rattus norvegicus [15] = experiment: Anticonvulsant activity in Sprague-Dawley albino rat assessed as protection against maximal electroshock-induced seizures at 30 mg/kg, po after 2 hrs; type: functional, organism-based; design: dose 30 mg/kg; summary of the method: as §2
Rattus norvegicus [16] = experiment: Anticonvulsant activity in Sprague-Dawley albino rat assessed as protection against maximal electroshock-induced seizures at 30 mg/kg, po after 4 hrs; type: functional, organism-based; design: dose 30 mg/kg; summary of the method: as §2
Rattus norvegicus [17] = experiment: Anticonvulsant activity in Sprague-Dawley albino rat assessed as protection against subcutaneous pentylenetetrazole-induced seizures at 50 mg/kg, po after 0.25 hrs; type: functional, organism-based; design: dose 50 mg/kg; summary of the method: as §2
Rattus norvegicus [18] = experiment: Anticonvulsant activity in Sprague-Dawley albino rat assessed as protection against subcutaneous pentylenetetrazole-induced seizures at 50 mg/kg, po after 0.5 hrs; type: functional, organism-based; design: dose 50 mg/kg; summary of the method: as §2
Rattus norvegicus [19] = experiment: Anticonvulsant activity in Sprague-Dawley albino rat assessed as protection against subcutaneous pentylenetetrazole-induced seizures at 50 mg/kg, po after 1 hr; type: functional, organism-based; design: dose 50 mg/kg; summary of the method: as §2
Rattus norvegicus [20] = experiment: Anticonvulsant activity in Sprague-Dawley albino rat assessed as protection against subcutaneous pentylenetetrazole-induced seizures at 50 mg/kg, po after 2 hrs; type: functional, organism-based; design: dose 50 mg/kg; summary of the method: as §2
Rattus norvegicus [21] = experiment: Anticonvulsant activity in Sprague-Dawley albino rat assessed as protection against subcutaneous pentylenetetrazole-induced seizures at 50 mg/kg, po after 4 hrs; type: functional, organism-based; design: dose 50 mg/kg; summary of the method: as §2
Rattus norvegicus [22] = experiment: Neurotoxicity in Sprague-Dawley albino rat assessed as minimal motor impairment at 30 mg/kg, po after 0.25 hrs by rotorod test; type: toxicity, organism-based; design: dose 30 mg/kg, route oral; settings: in vivo; summary of the method: as §2
Rattus norvegicus [23] = experiment: Neurotoxicity in Sprague-Dawley albino rat assessed as minimal motor impairment at 30 mg/kg, po after 0.5 hrs by rotorod test; type: toxicity, organism-based; design: dose 30 mg/kg, route oral; settings: in vivo; summary of the method: as §2
Rattus norvegicus [24] = experiment: Neurotoxicity in Sprague-Dawley albino rat assessed as minimal motor impairment at 30 mg/kg, po after 1 hr by rotorod test; type: toxicity, organism-based; design: dose 30 mg/kg, route oral; settings: in vivo; summary of the method: as §2
Rattus norvegicus [25] = experiment: Neurotoxicity in Sprague-Dawley albino rat assessed as minimal motor impairment at 30 mg/kg, po after 4 hrs by rotorod test; type: toxicity, organism-based; design: dose 30 mg/kg, route oral; settings: in vivo
Summary of the method: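 Male Sprague-Dawley albino rats (100–150 g), groups of 4, dosed orally with a suspension in 0.5% methylcellulose/water. Neurotoxicity was scored as minimal motor impairment on the rotorod at 0.25, 0.5, 1 and 4 h. Results are reported as animals showing toxicity per animals tested.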

Rattus norvegicus [26] = species on record: Rattus norvegicus; experiment: Selectivity ratio of Ki for adenosine A1 receptor in rat brain cortical membrane to Ki for adenosine A2A receptor in rat brain striatal membrane; type: cell membranes
Summary of the method: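 Ki ratios from radioligand competition binding. Rat A1 used brain cortical membranes and rat A2A used brain striatal membranes. Human A1 and A2A used membranes of CHO cells expressing the receptors. A1 radioligand [³H]CCPA; A2A radioligand [³H]MSX-2. Potent compounds were tested at 6–7 concentrations spanning 3 orders of magnitude.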

Adenosine receptor A2a [27] = target: T1, Adenosine receptor A2a (Rattus norvegicus, UniProt P30543); experiment: Displacement of [3H]MSX-2 from adenosine A2A receptor in rat brain striatal membrane; type: cell membranes
T1 sequence (P30543 whole entry): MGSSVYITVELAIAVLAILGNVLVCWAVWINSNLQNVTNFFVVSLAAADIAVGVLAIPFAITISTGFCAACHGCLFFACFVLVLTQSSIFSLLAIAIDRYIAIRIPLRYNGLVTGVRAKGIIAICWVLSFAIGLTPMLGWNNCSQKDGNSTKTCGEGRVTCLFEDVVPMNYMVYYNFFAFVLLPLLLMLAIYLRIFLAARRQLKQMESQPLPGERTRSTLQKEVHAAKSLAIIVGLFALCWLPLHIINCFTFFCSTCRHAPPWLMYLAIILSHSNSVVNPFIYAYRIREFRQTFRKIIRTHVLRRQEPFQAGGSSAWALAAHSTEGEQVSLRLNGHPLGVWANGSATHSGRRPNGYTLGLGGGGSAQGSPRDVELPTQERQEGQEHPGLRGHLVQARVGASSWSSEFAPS

Adenosine receptor A1 [28] = target: T2, Adenosine receptor A1 (Rattus norvegicus, UniProt P25099); experiment: Displacement of [3H]CCPA from adenosine A1 receptor in rat brain cortical membrane; type: cell membranes
T2 sequence (P25099 whole entry): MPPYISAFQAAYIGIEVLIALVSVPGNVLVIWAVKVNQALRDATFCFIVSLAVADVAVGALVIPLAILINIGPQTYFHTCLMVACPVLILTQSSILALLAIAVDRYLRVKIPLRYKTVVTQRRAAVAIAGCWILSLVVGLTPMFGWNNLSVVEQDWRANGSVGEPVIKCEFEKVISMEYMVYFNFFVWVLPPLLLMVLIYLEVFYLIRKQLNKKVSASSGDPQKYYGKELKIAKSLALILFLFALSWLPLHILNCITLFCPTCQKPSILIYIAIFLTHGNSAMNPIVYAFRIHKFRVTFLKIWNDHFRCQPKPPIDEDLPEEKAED

Mus musculus [29] = experiment: Anticonvulsant activity in F1 albino mouse assessed as protection against maximal electroshock-induced seizures at 300 mg/kg, ip after 0.5 hrs; type: functional, organism-based; design: dose 300 mg/kg; summary of the method: as §1
Mus musculus [30] = experiment: Toxicity in F1 albino mouse assessed as mortality following clonic seizures at 300 mg/kg, ip after 0.5 hrs; type: organism-based; design: dose 300 mg/kg, route intraperitoneal; settings: in vivo
Summary of the method: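 Male albino F-1 mice (18–25 g) were dosed i.p. with a suspension in 0.5% methylcellulose in water at 30, 100 and 300 mg/kg. Screening used MES, subcutaneous pentylenetetrazole (ScMet) and rotorod tests, with 1–5 mice per seizure test.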

Adenosine receptor A1 [31] = target: T2, Adenosine receptor A1; experiment: Displacement of [3H]CPX from adenosine A1 receptor in rat brain cortical membrane; type: cell membranes
Adenosine receptor A3 = target: T3, Adenosine receptor A3 (Homo sapiens, UniProt P0DMS8); experiment: Displacement of [125I]AB-MECA from human adenosine A3 receptor expressed in HEK293 cells; type: cell-based
T3 sequence (P0DMS8 whole entry): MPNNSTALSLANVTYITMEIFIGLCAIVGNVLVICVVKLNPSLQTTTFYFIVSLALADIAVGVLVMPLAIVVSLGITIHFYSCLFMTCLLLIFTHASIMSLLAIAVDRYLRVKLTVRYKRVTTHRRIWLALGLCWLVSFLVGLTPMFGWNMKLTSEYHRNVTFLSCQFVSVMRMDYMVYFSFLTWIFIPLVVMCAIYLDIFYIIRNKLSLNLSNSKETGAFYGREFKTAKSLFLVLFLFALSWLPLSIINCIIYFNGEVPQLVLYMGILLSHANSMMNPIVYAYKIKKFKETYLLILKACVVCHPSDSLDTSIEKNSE

Adenosine receptor A2b = target: T4, Adenosine receptor A2b (Homo sapiens, UniProt P29275); experiment: Displacement of [3H]MRS-1754 from human recombinant adenosine A2B receptor expressed in HEK293 cells; type: cell-based
T4 sequence (P29275 whole entry): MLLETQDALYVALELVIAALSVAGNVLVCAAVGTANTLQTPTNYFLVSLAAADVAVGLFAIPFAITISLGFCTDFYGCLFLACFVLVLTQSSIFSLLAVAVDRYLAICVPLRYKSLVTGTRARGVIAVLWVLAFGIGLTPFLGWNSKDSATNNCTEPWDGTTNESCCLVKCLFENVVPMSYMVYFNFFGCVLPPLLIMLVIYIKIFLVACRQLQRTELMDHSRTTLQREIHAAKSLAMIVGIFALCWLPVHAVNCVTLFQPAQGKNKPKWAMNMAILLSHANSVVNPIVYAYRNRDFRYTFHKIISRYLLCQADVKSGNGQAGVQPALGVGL

Adenosine receptor A2a [32] = target: T1, Adenosine receptor A2a; experiment: Displacement of [125I]ZM241385 from adenosine A2A receptor in rat brain striatum membrane; type: cell membranes

| Structure (SMILES) | Activity (Mus musculus [1]) | Activity (Mus musculus [3]) | Activity (Mus musculus [4]) | Activity (Mus musculus [5]) | Activity (Mus musculus [7]) | Activity (Mus musculus [8]) | Activity (Mus musculus [9]) | Activity (Mus musculus [10]) | Activity (Mus musculus [11]) | Activity (Mus musculus [12]) | Ratio Ki (Rattus norvegicus [26]) | Ki (Adenosine receptor A2a [27]) | Ki (Adenosine receptor A1 [28]) | other results |
| --- | --- | --- | --- | --- | --- | --- | --- | --- | --- | --- | --- | --- | --- | --- |
| C[C@@H](C1CCCCC1)N1CCCn2c1nc1c2c(=O)n(C)c(=O)n1C | inactive | inactive | inactive | inactive | inactive | inactive | Non-toxic | Non-toxic | Non-toxic | Non-toxic | 13 | 887 nM | 11900 nM | Activity (Mus musculus [2]): Active; Activity (Mus musculus [6]): inactive; Activity (Rattus norvegicus [13]): inactive; Activity (Rattus norvegicus [14]): Active; Activity (Rattus norvegicus [15]): inactive; Activity (Rattus norvegicus [16]): inactive; Activity (Rattus norvegicus [17]): inactive; Activity (Rattus norvegicus [18]): inactive; Activity (Rattus norvegicus [19]): inactive; Activity (Rattus norvegicus [20]): inactive; Activity (Rattus norvegicus [21]): inactive; Activity (Rattus norvegicus [22]): Non-toxic; Activity (Rattus norvegicus [23]): Non-toxic; Activity (Rattus norvegicus [24]): Non-toxic; Activity (Rattus norvegicus [25]): Non-toxic |
| Cn1c(=O)c2c(nc3n2CCCN3C2CCCC2)n(C)c1=O | inactive | inactive | inactive | inactive | Active | inactive | Non-toxic | Non-toxic | Non-toxic | Non-toxic | 5 | 1000 nM | 5310 nM | Activity (Mus musculus [29]): inactive; Activity (Mus musculus [30]): Toxic |
| CCCn1c(=O)c2[nH]c(C3C4CC5OC(=O)C3C5C4)nc2n(CCC)c1=O (configuration not stated) |  |  |  |  |  |  |  |  |  |  |  |  |  | Ki (Adenosine receptor A1 [31]): 0.3 nM; Ki (Adenosine receptor A3): > 10000 nM; Ki (Adenosine receptor A2b): 1540 nM; Ki (Adenosine receptor A2a [32]): 269 nM |
